Source: ChEMBL document CHEMBL1671838, “Discovery of MK-1220: A Macrocyclic Inhibitor of Hepatitis C Virus NS3/4A Protease with Improved Preclinical Plasma Exposure” (ACS Med Chem Lett, 2011)
pIC50, pKi: −log10 of the molar value.

What was measured:
[1] = Drug level in Sprague-Dawley rat liver at 5 mg/kg, po after 4 hrs; format: ADME, organism-based; parameters: dose 5 mg/kg, route oral; conditions: read-out: Drug uptake
Procedure, shortened: (§1)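 Rat PK screen: 5 mg/kg given orally in PEG400, n = 2; plasma AUC calculated from a 4 h experiment, and liver concentration measured at 4 h after dosing.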

Hepatitis C virus [2] = assay: Antiviral activity against HCV1b con1 infected in human HuH7 cells assessed as inhibition of viral replication after 24 hrs in presence of 50% normal human serum; format: functional, organism-based, Hepacivirus hominis; conditions: Con1, Huh-7, 24 h
Procedure, shortened: (§2)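 Cell-based HCV replicon assay giving IC50. Genotype 1b replicon run with 10% fetal bovine serum or with 50% normal human serum. Genotype 2a replicon run with 10% FBS.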

[3] = Inhibition of HCV NS3/4A protease expressed Escherichia coli after 1 hr by time-resolved fluorescence assay; parameters: species or system Hepacivirus hominis
Procedure, shortened: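 Binding assay against genotype 1b HCV NS3/4A protease, read by time-resolved fluorescence; potency expressed as Ki.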

Hepatitis C virus [4] = assay: Antiviral activity against HCV1b con1 infected in human HuH7 cells assessed as inhibition of viral replication after 24 hrs in presence of 10% fetal bovine serum; format: functional, organism-based, Hepacivirus hominis; conditions: Con1, Huh-7, 24 h; procedure, shortened: as §2
[5] = AUC in Sprague-Dawley rat plasma at 5 mg/kg, po after 4 hrs; format: ADME, organism-based; parameters: time < 4 hr, dose 5 mg/kg, route oral; procedure, shortened: as §1

Structure (SMILES)	concentration at 4 h [1]	pIC50 (Hepatitis C virus [2])	pKi [3]	pIC50 (Hepatitis C virus [4])	AUC at 4 h [5]
C=C[C@@H]1C[C@]1(NC(=O)[C@@H]1C[C@@H]2CN1C(=O)[C@H](C(C)(C)C)NC(=O)OCCC/C=C/c1ccc3ccnc(c3c1)O2)C(=O)NS(=O)(=O)C1CC1	18.6 µM	7.85	10.40	8.35	0.36 µM·h
C=C[C@@H]1C[C@]1(NC(=O)[C@@H]1C[C@@H]2CN1C(=O)[C@H](C1Cc3ccccc3C1)NC(=O)OCCC/C=C/c1ccc3ccnc(c3c1)O2)C(=O)NS(=O)(=O)C1CC1	4.5 µM	7.70	10.15	8.30	0.15 µM·h
C=C[C@@H]1C[C@]1(NC(=O)[C@@H]1C[C@@H]2CN1C(=O)[C@H](C(C)(C)C)NC(=O)OCCCCCc1cc(CC)c3ccnc(c3c1)O2)C(=O)NS(=O)(=O)C1CC1	12.5 µM	7.05	9.85	8.60	2.1 µM·h
C=C[C@@H]1C[C@]1(NC(=O)[C@@H]1C[C@@H]2CN1C(=O)[C@H](C(C)(C)C)NC(=O)OCCCCCc1cc3c(nccc3cc1OC)O2)C(=O)NS(=O)(=O)C1CC1	3 µM	6.95	10.40	8.52	9.6 µM·h
C=C[C@@H]1C[C@]1(NC(=O)[C@@H]1C[C@@H]2CN1C(=O)[C@H](c1c[nH]c3ccccc13)NC(=O)OCCC/C=C/c1ccc3ccnc(c3c1)O2)C(=O)NS(=O)(=O)C1CC1	0.4 µM		8.70	7.70	0.07 µM·h
C=C[C@@H]1C[C@]1(NC(=O)[C@@H]1C[C@@H]2CN1C(=O)[C@H](C(C)(C)C)NC(=O)OCCCCCc1cc(OC)c3ccnc(c3c1)O2)C(=O)NS(=O)(=O)C1CC1	33.2 µM	7.46	10.40	8.57	17.7 µM·h
C=C[C@@H]1C[C@]1(NC(=O)[C@@H]1C[C@@H]2CN1C(=O)[C@H](C(C)(C)C)NC(=O)OCCCCCc1cc(I)c3ccnc(c3c1)O2)C(=O)NS(=O)(=O)C1CC1	24.5 µM	7.25	10.52	8.64	1.4 µM·h
C=C[C@@H]1C[C@]1(NC(=O)[C@@H]1C[C@@H]2CN1C(=O)[C@H](C(C)(C)C)NC(=O)OCCCCCc1cc(SC)c3ccnc(c3c1)O2)C(=O)NS(=O)(=O)C1CC1	12.6 µM	7.47	10.52	8.70	1.8 µM·h
C=C[C@@H]1C[C@]1(NC(=O)[C@@H]1C[C@@H]2CN1C(=O)[C@H](C1CCC1)NC(=O)OCCCCCc1ccc3ccnc(c3c1)O2)C(=O)NS(=O)(=O)C1CC1		6.89	9.74	8.15	
C=C[C@@H]1C[C@]1(NC(=O)[C@@H]1C[C@@H]2CN1C(=O)[C@H](Cc1ccccc1)NC(=O)OCCC/C=C/c1ccc3ccnc(c3c1)O2)C(=O)NS(=O)(=O)C1CC1	10 µM		9.19	8.52	0.43 µM·h
C=C[C@@H]1C[C@]1(NC(=O)[C@@H]1C[C@@H]2CN1C(=O)[C@H](C(C)(C)C)NC(=O)OCCCCCc1cc(C(F)(F)F)c3ccnc(c3c1)O2)C(=O)NS(=O)(=O)C1CC1		6.39	9.60	7.68	
C=C[C@@H]1C[C@]1(NC(=O)[C@@H]1C[C@@H]2CN1C(=O)[C@H](C(C)(C)C)NC(=O)OCCCCCc1ccc3ccnc(c3c1)O2)C(=O)NS(=O)(=O)C1CC1		7.34	9.74	8.06	0.27 µM·h
C=C[C@@H]1C[C@]1(NC(=O)[C@@H]1C[C@@H]2CN1C(=O)[C@H](c1ccccc1)NC(=O)OCCCCCc1ccc3ccnc(c3c1)O2)C(=O)NS(=O)(=O)C1CC1			9.00		
C=C[C@@H]1C[C@]1(NC(=O)[C@@H]1C[C@@H]2CN1C(=O)[C@H](C(C)(C)C)NC(=O)OCCCCCc1cc(S(C)(=O)=O)c3ccnc(c3c1)O2)C(=O)NS(=O)(=O)C1CC1		< 6.00	9.96	6.55	
